# Source: ChEMBL document CHEMBL4425191, “Design, synthesis and biological evaluation of photoaffinity probes of antiangiogenic homoisoflavonoids” (2016)
# What was measured:
# Type in all cases: functional
# [1] = Antiproliferative activity against human HREC cells after 48 hrs by alamar blue based fluorescence assay
# Outline: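 Human retinal microvascular endothelial cells at passages 5–8, 2,500 per well, rested 24 h, then given test compound (0.5 nM–500 µM) for 48 h. Proliferation was read by alamarBlue 4 h after addition (ex 560, em 590 nm) and dose-response fitted against DMSO control. GI50 <100 µM was recorded only if ≥50% reduction occurred at the highest concentration.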
# [2] = system: HUVEC; assay: Antiproliferative activity against human HUVEC cells after 48 hrs by alamar blue based fluorescence assay
# Outline: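 HUVECs, passages 5–8, cultured in EGM-2 (EBM plus growth-factor bullet kit, 2% FBS). 2,500 cells were seeded 24 h, then incubated 48 h with compound at 0.5 nM–500 µM. alamarBlue was added and fluorescence read 4 h later at 560/590 nm; curves were fitted versus DMSO. GI50 <100 µM was listed only for ≥50% reduction at the top dose.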
# [3] = Antiproliferative activity against human 92-1 cells after 48 hrs by alamar blue based fluorescence assay
# [4] = system: Y79; assay: Antiproliferative activity against human Y79 cells after 48 hrs by alamar blue based fluorescence assay; settings: Y79, 48 h
# [5] = system: ARPE-19; assay: Antiproliferative activity against human ARPE19 cells after 48 hrs by alamar blue based fluorescence assay; settings: ARPE-19, 48 h
# Outline: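 ARPE19 cells grown in Ham's F-10 with 10% FBS and 1% pen-strep; 2,500 cells/well settled 24 h, then 48 h compound treatment over 0.5 nM–500 µM. alamarBlue fluorescence (560/590 nm) was read after 4 h; curves were fitted relative to DMSO. GI50 <100 µM was reported only where the highest concentration cut cell number by ≥50%.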
Structure (SMILES),GI50 [1] [µM],GI50 [2] [µM],GI50 [3] [µM],GI50 [4] [µM],GI50 [5] [µM]
COc1ccc(CC2COc3cc(OC)c(OC)c(OC)c3C2=O)cc1NC(=O)[C@H](Cc1ccc(OCCCC(=O)O)cc1)NC(=O)OC(C)(C)C (stereo not given in full),0.0079,22,> 100,> 100,> 100
COc1ccc(CC2COc3cc(OCCCC(=O)NCCCOc4ccc(C(=O)c5ccc(OCc6cn(CCOCCOCCOCCNC(=O)CCCC[C@@H]7SC[C@@H]8NC(=O)N[C@@H]87)nn6)cc5)cc4)c(OC)c(OC)c3C2=O)cc1OC(=O)[C@H](Cc1ccccc1)NC(=O)OC(C)(C)C (stereo not given in full),44,> 100,> 100,> 100,> 100
COc1ccc(CC2COc3cc(OC)c(OC)c(OC)c3C2=O)cc1OCC(=O)NCCCOc1ccc(C(=O)c2ccc(OCc3cn(CCOCCOCCOCCNC(=O)CCCC[C@@H]4SC[C@@H]5NC(=O)N[C@@H]54)nn3)cc2)cc1 (stereo not given in full),0.072,> 100,> 100,> 100,> 100
COc1ccc(CC2COc3cc(OC)c(OC)c(OC)c3C2=O)cc1OC(=O)[C@H](Cc1ccc(OCC(=O)NCCCOc2ccc(C(=O)c3ccc(OCc4cn(CCOCCOCCOCCNC(=O)CCCC[C@@H]5SC[C@@H]6NC(=O)N[C@@H]65)nn4)cc3)cc2)cc1)NC(=O)OC(C)(C)C (stereo not given in full),0.21,0.44,> 100,> 100,> 100
COc1ccc(CC2COc3cc(OC)c(OC)c(OC)c3C2=O)cc1OC(=O)[C@H](Cc1ccc(OCC(=O)O)cc1)NC(=O)OC(C)(C)C (stereo not given in full),0.047,0.012,> 100,> 100,> 100
COc1ccc(CC2COc3cc(OC)c(OC)c(OC)c3C2=O)cc1NC(=O)[C@H](Cc1ccc(OCCCC(=O)NCCCOc2ccc(C(=O)c3ccc(OCc4cn(CCOCCOCCOCCNC(=O)CCCC[C@@H]5SC[C@@H]6NC(=O)N[C@@H]65)nn4)cc3)cc2)cc1)NC(=O)OC(C)(C)C (stereo not given in full),42,> 100,> 100,> 100,> 100
